Assay results from paper PMC6851786 (Journal of Clinical Pharmacology, 2019).
Entries after “also recorded” stand apart in the source; their conditions may differ. Read-outs that look alike come from different tables or passages of the source. Each block holds one molecule with its values, some of them ahead of it.

Tests used:
Safety assessment = format: in vivo, human (healthy adult subjects)
CYP1A2 = settings: healthy subjects; cited from earlier work
[1] = Part 3: effect of CYP1A2 inhibitor fluvoxamine on avadomide PK; format: in vivo, human (healthy adult subjects); settings: for Tmax / Vd/F / half-life / AUC(0-inf) / AUC(0-t) / Cmax: human, plasma; for AUC(0-inf): AUC0-inf; for AUC(0-inf) / AUC(0-t) / Cmax: Geometric LS Means; for AUC(0-t): AUC0-t
Procedure, shortened: (§1)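 Open-label, nonrandomized, single-sequence crossover in healthy adults, each subject serving as own control. Plasma for test compound was taken predose and at 0.5, 1, 2, 3, 4, 6, 8, 12, 24, 48 and 72 h postdose and assayed by validated LC-MS/MS (LLOQ 1 ng/mL; range 1–400 ng/mL). Parameters came from noncompartmental analysis, including apparent volume. The ANOVA used ln AUC0-t, AUC0-inf and Cmax, with treatment fixed and subject random. Combination/alone geometric mean ratios are given with 90% CI.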

[2] = Part 4: effect of CYP3A4 inducer rifampin on avadomide PK; format: in vivo, human (healthy adult subjects); settings: for Tmax / Vd/F / half-life / AUC(0-inf) / AUC(0-t) / Cmax: human, plasma; for AUC(0-inf): AUC0-inf; for AUC(0-inf) / AUC(0-t) / Cmax: Geometric LS Means; for AUC(0-t): AUC0-t
Procedure, shortened: as §1

[3] = across the 0.5- to 3.5-mg dose range; cited from earlier work
CYP3A4/5 and CYP1A2 = settings: human liver microsomes; ref data on file; cited from earlier work
[4] = Part 2: effect of CYP3A inhibitor itraconazole on avadomide PK; format: in vivo, human (healthy adult subjects); settings: for Tmax / Vd/F / half-life / AUC(0-inf) / AUC(0-t) / Cmax: human, plasma
Procedure, shortened: as §1

[5] = cited from earlier work
[6] = with the CYP1A2 inhibitor fluvoxamine; cited from earlier work
[7] = cited from earlier work; remark: listed apart in the source
[8] = cited from earlier work; remark: listed apart in the source
[9] = Part 4, following rifampin alone
[10] = avadomide + fluvoxamine/avadomide
[11] = fluvoxamine coadministration versus alone
[12] = oral, 3 mg, avadomide alone, Part 3, N 18, ANOVA
[13] = oral, avadomide + fluvoxamine, N 18, ANOVA
[14] = avadomide + rifampin /avadomide
[15] = oral, 3 mg, avadomide alone, Part 4, N 19, ANOVA
[16] = oral, avadomide + rifampin, N 18, ANOVA
[17] = Part 2, following avadomide alone
[18] = Part 2, following avadomide plus itraconazole
[19] = Part 3, following avadomide alone
[20] = Part 3, following avadomide plus fluvoxamine
[21] = Part 4, following avadomide plus rifampin
[22] = avadomide + itraconazole/avadomide
[23] = Part 3, following fluvoxamine alone
[24] = with the CYP3A4 inducer carbamazepine
[25] = with the CYP3A inhibitor ketoconazole

SMILES: CO[C@H]1/C=C/O[C@@]2(C)Oc3c(C)c(O)c4c(O)c(c(/C=N/N5CCN(C)CC5)c(O)c4c3C2=O)NC(=O)/C(C)=C\C=C\[C@H](C)[C@H](O)[C@@H](C)[C@@H](O)[C@@H](C)[C@H](OC(C)=O)[C@@H]1C [rifampin, reference compound]
number of TEAEs reported (Safety assessment; [9]): 5 TEAEs | subjects reporting TEAEs (Safety assessment; [9]): 22.2% | increase in conversion of caffeine to paraxanthine mediated by CYP1A2 (CYP1A2): 15%

geometric mean ratio of AUC0-t to AUC0-inf ([1]; avadomide 3 mg alone and with fluvoxamine, 72-hour sampling): greater than 90% | AUC0-inf, Ratio of Geometric LS Means [1, 10]: 154.81% | AUC0-t, Ratio of Geometric LS Means [1, 10]: 160.35% | Cmax, Ratio of Geometric LS Means [1, 10]: 107.59% | decrease of apparent clearance [1, 11]: 34% | prolongation of avadomide t½ [1, 11]: 50% | Tmax ([1]; oral): 0.79 h | Vd/F ([1]; oral): 54.3 L | half-life ([1]; oral): 13.7 h | AUC(0-inf) [1, 12]: 709 ng·h/mL | AUC(0-t) [1, 12]: 667 ng·h/mL | Cmax ([1]; oral, 3 mg, avadomide alone, Part 3, N 19, ANOVA): 70.2 ng/mL | AUC(0-inf) [1, 13]: 1100 ng·h/mL | AUC(0-t) [1, 13]: 1070 ng·h/mL | Cmax [1, 13]: 75.6 ng/mL | Tmax ([1]; po, 3 mg): 0.5 h | Vd/F ([1]; po, 3 mg): 55.2 L | half-life ([1]; po, 3 mg): 9.16 h | geometric mean ratio of AUC0-t to AUC0-inf ([2]; avadomide 3 mg alone and with rifampin, 72-hour sampling): greater than 90% | AUC0-inf, Ratio of Geometric LS Means [2, 14]: 62.83% | AUC0-t, Ratio of Geometric LS Means [2, 14]: 62.34% | Cmax, Ratio of Geometric LS Means [2, 14]: 88.17% | Tmax ([2]; oral): 0.53 h | Vd/F ([2]; oral): 57.3 L | half-life ([2]; oral): 6.08 h | AUC(0-inf) [2, 15]: 733 ng·h/mL | AUC(0-t) [2, 15]: 687 ng·h/mL | Cmax [2, 15]: 74.8 ng/mL | AUC(0-inf) [2, 16]: 460 ng·h/mL | AUC(0-t) [2, 16]: 428 ng·h/mL | Cmax [2, 16]: 65.9 ng/mL | Tmax ([2]; po, 3 mg): 0.55 h | Vd/F ([2]; po, 3 mg): 55 L | half-life ([2]; po, 3 mg): 9.29 h | geometric mean ratio of AUC0-t to AUC0-inf ([4]; avadomide 3 mg alone and with itraconazole, 72-hour sampling): greater than 90% | AUC0-t, Ratio of Geometric LS Means [4, 22]: 100.54% | Cmax, Ratio of Geometric LS Means [4, 22]: ~93.64% | Tmax ([4]; oral): 1 h | Vd/F ([4]; oral): 53.8 L | half-life ([4]; oral): 8.79 h | AUC(0-inf) ([4]; oral, 3 mg): 708 ng·h/mL | AUC(0-t) ([4]; oral, 3 mg): 675 ng·h/mL | Cmax ([4]; oral, 3 mg): 70.8 ng/mL | AUC(0-inf) ([4]; po, 3 mg): 708 ng·h/mL | AUC(0-t) ([4]; po, 3 mg): 675 ng·h/mL | Cmax ([4]; po, 3 mg): 70.8 ng/mL | Tmax ([4]; po, 3 mg): 1 h | Vd/F ([4]; po, 3 mg): 54.7 L | half-life ([4]; po, 3 mg): 8.94 h
SMILES: Cc1nc2cccc(N)c2c(=O)n1C1CCC(=O)NC1=O (centres unmarked) [Avadomide]
plasma exposure versus dose [3]: increased in a dose‐dependent manner | enzymes involved in oxidative metabolism (CYP3A4/5 and CYP1A2): major enzymes involved in the oxidative metabolism; also recorded: major isozymes involved in oxidative metabolism; also recorded: metabolized mainly by CYP3A and CYP1A2 in vitro | number of TEAEs reported (Safety assessment; [17]): 2 TEAEs | subjects reporting TEAEs (Safety assessment; [17]): 10.5% | number of TEAEs reported (Safety assessment; [18]): 2 TEAEs | subjects reporting TEAEs (Safety assessment; [18]): 10.5% | moderate TEAE of vomiting, considered related to the IP (Safety assessment; [19]): 1 subject | number of TEAEs reported (Safety assessment; [19]): 7 TEAEs | subjects reporting TEAEs (Safety assessment; [19]): 15.8% | number of TEAEs reported (Safety assessment; [20]): 9 TEAEs | subjects reporting TEAEs (Safety assessment; [20]): 38.9% | subjects reporting TEAEs (Safety assessment; Part 4, after avadomide alone): No subjects reported TEAEs | number of TEAEs reported (Safety assessment; [21]): 1 TEAE | subjects reporting TEAEs (Safety assessment; [21]): 5.6% | tolerability (Safety assessment; single oral dose of 3 mg alone or coadministered with fluvoxamine, itraconazole, or rifampin): well tolerated | plasma avadomide t½ (without CYP inhibition) ([5]; healthy subjects): ~8 h | Tmax ([5]; single oral dose 3 to 15 mg, healthy adult subjects): approximately 1 hour | tolerability ([5]; single oral doses of up to 15 mg, healthy subjects): well tolerated

SMILES: COCCCC/C(=N\OCCN)c1ccc(C(F)(F)F)cc1 [fluvoxamine, reference compound]
number of TEAEs reported (Safety assessment; [23]): 11 TEAEs | subjects reporting TEAEs (Safety assessment; [23]): 31.6%

SMILES: CCC(C)n1ncn(-c2ccc(N3CCN(c4ccc(OCC5COC(Cn6cncn6)(c6ccc(Cl)cc6Cl)O5)cc4)CC3)cc2)c1=O (centres unmarked) [itraconazole, reference compound]
subjects reporting TEAEs (Safety assessment; Part 2, after itraconazole alone): No subjects reported TEAEs

SMILES: Nc1cccc2c1C(=O)N(C1CCC(=O)NC1=O)C2=O (centres unmarked) [pomalidomide]
AUC, % of that when administered alone [6]: 225.1% | Cmax, % of that when administered alone [6]: 123.7% | metabolism and elimination [7]: primarily metabolized by CYP1A2 and CYP3A, with a low fraction excreted in urine as unchanged drug | AUC, % of that when administered alone [8, 24]: 79.7% | Cmax, % of that when administered alone [8, 24]: 75.0% | AUC, % of that when administered alone [8, 25]: 118.8% | Cmax, % of that when administered alone [8, 25]: 107.3%
